Legend:
Escherichia coli [1] = test: Antibacterial activity against Escherichia coli ATCC 25922 after 18 hrs in presence of ZnCl2 by broth dilution method; assay type: functional; conditions: ATCC 25922, 18 h
[2] = Bactericidal activity against Salmonella pullorum ATCC 7913; assay type: functional, Salmonella enterica subsp. enterica serovar Pullorum; conditions: Salmonella enterica, read-out: MBC99.9
Method in brief: (§1)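 Wells from the 24 h, 37 °C MHB microdilution plates (bacteria at a final (0.5−1) × 10^5 CFU/mL; peptide diluted in 0.2% BSA) were plated on agar and incubated overnight. MBC is the lowest concentration killing >99.9% of cells. Each test was reproduced at least 3 times.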

Pichia kudriavzevii [3] = test: Antifungal activity against Candida krusei cgmcc 2.1857 after 48 hrs by broth microdilution method; assay type: functional; conditions: cgmcc 2.1857, 48 h
Method in brief: (§2)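 Modified CLSI M27-A2 broth microdilution. Yeast were suspended in MOPS-buffered RPMI 1640 at a final (0.5−1) × 10^3 CFU/mL and mixed 1:1 with peptide serially diluted in 0.2% BSA. Plates were incubated 48 h at 28 °C and read at A492. MIC is the lowest concentration giving 95% inhibition. Run in triplicate with three biological replicates.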

Candida albicans [4] = test: Antifungal activity against Candida albicans cgmcc 2.2086 in presence of CaCl2 by broth dilution method; assay type: functional
Candida albicans [5] = test: Antifungal activity against Candida albicans 58288 after 48 hrs by broth microdilution method; assay type: functional; conditions: Candida albicans, 58288, 48 h
Method in brief: (§3)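 Modified CLSI M27-A2 broth microdilution. Yeast at (0.5−1) × 10^3 CFU/mL in MOPS-buffered RPMI 1640 was mixed 1:1 with peptide serially diluted in 0.2% BSA and incubated 48 h at 28 °C. Absorbance was read at 492 nm; MIC is the lowest concentration inhibiting 95% of growth. Triplicate, three biological replicates.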

Candida albicans [6] = test: Antifungal activity against fluconazole-resistant Candida albicans 56452 after 48 hrs by broth microdilution method; assay type: functional; conditions: Candida albicans, 56452, 48 h; method in brief: as §3
Candida albicans [7] = test: Antifungal activity against fluconazole-resistant Candida albicans 17546 after 48 hrs by broth microdilution method; assay type: functional; conditions: Candida albicans, 17546, 48 h; method in brief: as §3
Candida albicans [8] = test: Fungicidal activity against Candida albicans SP3902 after 96 hrs; assay type: functional; conditions: SP3902, 96 h, read-out: MFC99.9
Method in brief: (§4)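 After the 48 h, 28 °C broth microdilution in MOPS-buffered RPMI 1640 (inoculum (0.5−1) × 10^3 CFU/mL), 50 μL from each well was plated on YM agar for a further 48 h at 28 °C. MFC is the lowest concentration killing at least 99.9% of cells. Triplicate, three biological replicates.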

Candida albicans [9] = test: Antifungal activity against Candida albicans cgmcc 2.2086 in presence of NH4Cl by broth dilution method; assay type: functional
Candida albicans [10] = test: Antifungal activity against Candida albicans SP3902 after 48 hrs by broth microdilution method; assay type: functional; conditions: SP3902, 48 h; method in brief: as §3
Candida tropicalis [11] = test: Fungicidal activity against Candida tropicalis cgmcc 2.1975 after 96 hrs; assay type: functional; conditions: cgmcc 2.1975, 96 h, read-out: MFC99.9
Method in brief: (§5)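 Wells from the 48 h, 28 °C RPMI 1640/MOPS microdilution plates were plated on YM agar and incubated a further 48 h at 28 °C. MFC is the lowest concentration killing at least 99.9% of cells. Run in triplicate with three biological replicates.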

Candida parapsilosis = test: Fungicidal activity against Candida parapsilosis cgmcc 2.3989 after 96 hrs; assay type: functional; conditions: Lodderomyces parapsilosis, cgmcc 2.3989, 96 h; read-out: MFC99.9; method in brief: as §5
Candida albicans [12] = test: Antifungal activity against Candida albicans cgmcc 2.2086 in presence of NaCl by broth dilution method; assay type: functional
Candida albicans [13] = test: Fungicidal activity against Candida albicans SP3876 after 96 hrs; assay type: functional; conditions: SP3876, 96 h, read-out: MFC99.9; method in brief: as §4
[14] = Antibacterial activity against Salmonella pullorum ATCC 7913 after 24 hrs; assay type: functional, Salmonella enterica subsp. enterica serovar Pullorum; conditions: Salmonella enterica, ATCC 7913, 24 h
Method in brief: (§6)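 Broth microdilution. Mid-log bacteria in MHB at a final (0.5−1) × 10^5 CFU/mL were mixed with equal volumes of peptide serially diluted in 0.2% BSA. Plates were incubated 24 h at 37 °C and read at A492. MIC is the lowest concentration inhibiting 95% of growth. Each test was repeated at least 3 times.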

[15] = test system: Staphylococcus epidermidis; test: Bactericidal activity against Staphylococcus epidermidis ATCC 12228; assay type: functional; conditions: read-out: MBC99.9; method in brief: as §1
Escherichia coli [16] = test: Antibacterial activity against Escherichia coli 1005 after 24 hrs; assay type: functional; conditions: Escherichia coli, 1005, 24 h; method in brief: as §6
Candida albicans [17] = test: Fungicidal activity against Candida albicans SP3903 after 96 hrs; assay type: functional; conditions: SP3903, 96 h, read-out: MFC99.9; method in brief: as §4
Candida albicans [18] = test: Antifungal activity against Candida albicans cgmcc 2.2086 after 48 hrs by broth microdilution method; assay type: functional; conditions: cgmcc 2.2086, 48 h; method in brief: as §3
Candida albicans [19] = test: Antifungal activity against Candida albicans cgmcc 2.2086 in presence of ZnCl2 by broth dilution method; assay type: functional
Candida albicans [20] = test: Fungicidal activity against Candida albicans isolated from alveolar fluid after 96 hrs; assay type: functional; conditions: read-out: MFC99.9; method in brief: as §4
Staphylococcus aureus [21] = test: Bactericidal activity against Staphylococcus aureus ATCC 25923; assay type: functional; conditions: read-out: MBC99.9; method in brief: as §1
[22] = Cytotoxicity against HEK293T cells assessed as cell viability at 2 to 64 uM after 24 hrs by MTT assay relative to control; assay type: cell-based, HEK-293T; conditions: human, read-out: Activity
Method in brief: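 MTT viability assay. RAW264.7 or HEK293T cells at (1.0−2.0) × 10^5 per well were exposed to a peptide concentration series for 24 h at 37 °C in 5% CO2. MTT was then added at 0.5 mg/mL final for 4 h; formazan was dissolved in DMSO and read at 570 nm. Results average three independent trials.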

Pichia kudriavzevii [23] = test: Fungicidal activity against Candida krusei cgmcc 2.1857 after 96 hrs; assay type: functional; conditions: cgmcc 2.1857, 96 h, read-out: MFC99.9; method in brief: as §5
Staphylococcus aureus [24] = test: Bactericidal activity against methicillin-resistant Staphylococcus aureus ATCC 4330; assay type: functional; conditions: read-out: MBC99.9
Method in brief: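 Bacteria at (0.5−1) × 10^5 CFU/mL in MHB were exposed to serially diluted peptide (0.2% BSA) for 24 h at 37 °C, then 50 μL aliquots were plated on agar overnight. MBC is the lowest concentration killing >99.9% of cells. At least 3 repeats.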

Staphylococcus aureus [25] = test: Bactericidal activity against Staphylococcus aureus ATCC 29213; assay type: functional; conditions: read-out: MBC99.9; method in brief: as §1
Erythrocyte = test: Hemolytic activity in human RBC after 1 hr; assay type: ADME, cell-based
Method in brief: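 Fresh human erythrocytes, diluted 10-fold in PBS pH 7.4, were mixed with equal volumes of peptide and held 1 h at 37 °C. After centrifugation at 1000g, supernatant hemoglobin was read at 576 nm. PBS set 0% and 0.1% Triton X-100 set 100% lysis. MHC is the concentration causing 10% hemolysis. At least three experiments were run, each in technical triplicate.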

Candida tropicalis [26] = test: Antifungal activity against Candida tropicalis cgmcc 2.1975 after 48 hrs by broth microdilution method; assay type: functional; conditions: cgmcc 2.1975, 48 h; method in brief: as §2

Substance | MIC (Escherichia coli [1]) [µM] | MBC [2] [µM] | MIC95 (Pichia kudriavzevii [3]) [µM] | MIC (Candida albicans [4]) [µM] | MIC95 (Candida albicans [5]) [µM] | MIC95 (Candida albicans [6]) [µM] | MIC95 (Candida albicans [7]) [µM] | MFC (Candida albicans [8]) [µM] | MIC (Candida albicans [9]) [µM] | MIC95 (Candida albicans [10]) [µM] | MFC (Candida tropicalis [11]) [µM] | MFC (Candida parapsilosis) [µM] | MIC (Candida albicans [12]) [µM] | MFC (Candida albicans [13]) [µM] | MIC95 [14] [µM] | MBC [15] [µM] | MIC95 (Escherichia coli [16]) [µM] | MFC (Candida albicans [17]) [µM] | MIC95 (Candida albicans [18]) [µM] | MIC (Candida albicans [19]) [µM] | further results
H-FFRRFRRFF-NH2 | 8 | 64 | 4 | 32 | 16 | 16 | 4 | 32 | 8 | 32 | 8 | > 64 | 16 | 32 | 32 | 8 | 8 | 16 | 16 | 32 | MFC (Candida albicans [20]): 32 µM; MBC (Staphylococcus aureus [21]): 8 µM; viability at 24 h, up to 64 µM [22]: 70 to 80%; MFC (Pichia kudriavzevii [23]): 4 µM; MBC (Staphylococcus aureus [24]): 4 µM; MBC (Staphylococcus aureus [25]): 32 µM; HC10 (Erythrocyte): > 128 µM; MIC95 (Candida tropicalis [26]): 4 µM
H-RIRIIIRIR-NH2 | 8 | 16 | 2 | 32 | 2 | 4 | 2 | 2 | 4 | 2 | 4 | 16 | 16 | 1 | 4 | 8 | 4 | 8 | 4 | 4 | MFC (Candida albicans [20]): 8 µM; MBC (Staphylococcus aureus [21]): 8 µM; viability at 24 h, up to 64 µM [22]: 70 to 80%; MFC (Pichia kudriavzevii [23]): 4 µM; MBC (Staphylococcus aureus [24]): 4 µM; MBC (Staphylococcus aureus [25]): 8 µM; HC10 (Erythrocyte): > 128 µM; MIC95 (Candida tropicalis [26]): 2 µM
H-RFFRRFRRFFR-NH2 | 8 | 8 | 2 | 64 | 4 | 8 | 4 | 8 | 4 | 8 | 4 | > 64 | 32 | 8 | 4 | 4 | 8 | 4 | 8 | 8 | MFC (Candida albicans [20]): 16 µM; MBC (Staphylococcus aureus [21]): 8 µM; viability at 24 h, up to 64 µM [22]: 70 to 80%; MFC (Pichia kudriavzevii [23]): 4 µM; MBC (Staphylococcus aureus [24]): 8 µM; MBC (Staphylococcus aureus [25]): 16 µM; HC10 (Erythrocyte): > 128 µM; MIC95 (Candida tropicalis [26]): 2 µM
H-RRIRIIIRIRR-NH2 | 4 | 4 | 2 | 4 | 2 | 1 | 2 | 2 | 2 | 2 | 2 | 8 | 4 | 1 | 2 | 4 | 4 | 1 | 2 | 2 | MFC (Candida albicans [20]): 4 µM; MBC (Staphylococcus aureus [21]): 8 µM; viability at 24 h, up to 64 µM [22]: > 85%; MFC (Pichia kudriavzevii [23]): 2 µM; MBC (Staphylococcus aureus [24]): 4 µM; MBC (Staphylococcus aureus [25]): 8 µM; HC10 (Erythrocyte): > 128 µM; MIC95 (Candida tropicalis [26]): 1 µM
H-RLLRRLRRLLR-NH2 | 8 | 32 | 4 | 8 | 4 | 8 | 8 | 8 | 4 | 4 | 4 | 16 | 16 | 8 | 8 | 4 | 4 | 4 | 8 | 8 | MFC (Candida albicans [20]): 16 µM; MBC (Staphylococcus aureus [21]): 16 µM; viability at 24 h, up to 64 µM [22]: 70 to 80%; MFC (Pichia kudriavzevii [23]): 8 µM; MBC (Staphylococcus aureus [24]): 16 µM; MBC (Staphylococcus aureus [25]): 16 µM; HC10 (Erythrocyte): > 128 µM; MIC95 (Candida tropicalis [26]): 2 µM
H-RIIRRIRRIIR-NH2 | 16 | 64 | 4 | 64 | 8 | 8 | 16 | 16 | 16 | 16 | 2 | > 64 | 64 | 16 | 16 | 32 | 8 | 4 | 16 | 64 | MFC (Candida albicans [20]): 32 µM; MBC (Staphylococcus aureus [21]): 64 µM; viability at 24 h, up to 64 µM [22]: 70 to 80%; MFC (Pichia kudriavzevii [23]): 8 µM; MBC (Staphylococcus aureus [24]): 16 µM; MBC (Staphylococcus aureus [25]): > 64 µM; HC10 (Erythrocyte): > 128 µM; MIC95 (Candida tropicalis [26]): 1 µM
H-LLRRLRRLL-NH2 | 16 | 64 | 8 | 64 | 64 | 32 | 64 | > 64 | 32 | > 64 | 8 | > 64 | 64 | 4 | 32 | 16 | 16 | 16 | 32 | 64 | MFC (Candida albicans [20]): > 64 µM; MBC (Staphylococcus aureus [21]): 32 µM; viability at 24 h, up to 64 µM [22]: 70 to 80%; MFC (Pichia kudriavzevii [23]): 8 µM; MBC (Staphylococcus aureus [24]): 16 µM; MBC (Staphylococcus aureus [25]): 64 µM; HC10 (Erythrocyte): > 128 µM; MIC95 (Candida tropicalis [26]): 4 µM
H-RRWRWWWRWRR-NH2 | 4 | 4 | 2 | 8 | 2 | 4 | 4 | 4 | 4 | 4 | 4 | 16 | 8 | 4 | 2 | 8 | 4 | 4 | 4 | 4 | MFC (Candida albicans [20]): 8 µM; MBC (Staphylococcus aureus [21]): 8 µM; viability at 24 h, up to 64 µM [22]: 70 to 80%; MFC (Pichia kudriavzevii [23]): 2 µM; MBC (Staphylococcus aureus [24]): 8 µM; MBC (Staphylococcus aureus [25]): 4 µM; HC10 (Erythrocyte): > 128 µM; MIC95 (Candida tropicalis [26]): 2 µM
